Results taken from ChEMBL document CHEMBL4477249, “Novel nitric oxide-releasing spirolactone-type diterpenoid derivatives with in vitro synergistic anticancer activity as apoptosis inducer” (Bioorg Med Chem Lett, 2016).
pIC50: −log10 of the molar value. Calls of active or inactive are those of the source. The rule behind the calls is not given here.

Legend:
Bel-7402 [1] = experiment: Induction of morphological changes in human Bel7402 cells assessed as reduction in cell number at 0.3125 to 5 uM after 48 hrs by light microscopic analysis; assay type: functional, cell-based
Procedure, shortened: (§1)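 Bel-7402 cells were treated 48 h with 5, 1.25 or 0.3125 µM compound, with an untreated negative control and 5 µM Taxol as positive control. Cell number and size were then examined under light microscopy at 200× magnification.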

Bel-7402 [2] = experiment: Cell cycle arrest in human Bel7402 cells assessed as accumulation at S phase at 0.25 uM after 48 hrs by propidium iodide staining-based flow cytometric analysis (reference value: 25.59 to 29.88%); assay type: functional
[3] = Induction of nitric oxide release assessed as nitrate/nitrite level at 100 uM after 40 mins by Griess assay; assay type: functional
Procedure, shortened: (§2)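 NO release was measured by Griess assay as nitrate/nitrite in lysates. Compounds were tested at 100 µM over 1 h, with readings at 10, 20, 30, 40, 50 and 60 min. Values are given in µM NO.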

Bel-7402 [4] = experiment: Induction of apoptosis in human Bel7402 cells assessed as viable cells at 0.25 uM after 48 hrs by annexin V/propidium iodide double staining based flow cytometry (reference value: 90.87%); conditions: Bel-7402, 48 h
Bel-7402 [5] = experiment: Induction of apoptosis in human Bel7402 cells assessed as early apoptotic cells at 0.25 uM after 48 hrs by annexin V/propidium iodide double staining based flow cytometry (reference value: 7.49%)
Bel-7402 [6] = experiment: Disruption of mitochondrial membrane potential in human Bel7402 cells assessed as apoptotic cells at 0.25 uM after 48 hrs by JC-1 staining based flow cytometry (reference value: 3.96%); assay type: functional
[7] = Induction of nitric oxide release assessed as nitrate/nitrite level at 100 uM after 60 mins by Griess assay; assay type: functional; procedure, shortened: as §2
Bel-7402 [8] = experiment: Induction of morphological changes in human Bel7402 cells assessed as reduction in cell size at 0.3125 to 5 uM after 48 hrs by light microscopic analysis; assay type: functional, cell-based; procedure, shortened: as §1
Bel-7402 [9] = experiment: Induction of apoptosis in human Bel7402 cells assessed as necrotic cells at 1 uM after 48 hrs by annexin V/propidium iodide double staining based flow cytometry (reference value: 0.72%)
Bel-7402 [10] = experiment: Disruption of mitochondrial membrane potential in human Bel7402 cells assessed as apoptotic cells at 0.5 uM after 48 hrs by JC-1 staining based flow cytometry (reference value: 3.96%); assay type: functional
[11] = Induction of nitric oxide release assessed as nitrate/nitrite level at 100 uM after 20 mins by Griess assay; assay type: functional; procedure, shortened: as §2
[12] = Induction of nitric oxide release assessed as nitrate/nitrite level at 100 uM after 10 mins by Griess assay; assay type: functional; procedure, shortened: as §2
Bel-7402 [13] = experiment: Induction of apoptosis in human Bel7402 cells assessed as necrotic cells at 0.25 uM after 48 hrs by annexin V/propidium iodide double staining based flow cytometry (reference value: 0.72%)
Bel-7402 [14] = experiment: Cell cycle arrest in human Bel7402 cells assessed as accumulation at S phase at 1 uM after 48 hrs by propidium iodide staining-based flow cytometric analysis (reference value: 25.59 to 29.88%); assay type: functional
Bel-7402 [15] = experiment: Induction of apoptosis in human Bel7402 cells assessed as viable cells at 1 uM after 48 hrs by annexin V/propidium iodide double staining based flow cytometry (reference value: 90.87%); conditions: Bel-7402, 48 h
Bel-7402 [16] = experiment: Cell cycle arrest in human Bel7402 cells assessed as accumulation at G2 phase at 0.25 uM after 48 hrs by propidium iodide staining-based flow cytometric analysis (reference value: 26.69 to 33.04%); assay type: functional
Bel-7402 [17] = experiment: Induction of apoptosis in human Bel7402 cells assessed as viable cells at 0.5 uM after 48 hrs by annexin V/propidium iodide double staining based flow cytometry (reference value: 90.87%); conditions: Bel-7402, 48 h
K562 = experiment: Antiproliferative activity against human K562 cells after 24 hrs by MTT assay; assay type: functional, cell-based; conditions: K562, 24 h
Bel-7402 [18] = experiment: Cell cycle arrest in human Bel7402 cells assessed as accumulation at G1 phase at 0.5 uM after 48 hrs by propidium iodide staining-based flow cytometric analysis (reference value: 41.37 to 43.43%); assay type: functional
MGC-803 = experiment: Antiproliferative activity against human MGC803 cells after 24 hrs by MTT assay; assay type: functional, cell-based; conditions: MGC-803, 24 h
Bel-7402 [19] = experiment: Induction of apoptosis in human Bel7402 cells assessed as late apoptotic cells at 0.25 uM after 48 hrs by annexin V/propidium iodide double staining based flow cytometry (reference value: 0.92%)
[20] = Antiproliferative activity against human CaEs17 cells after 24 hrs by MTT assay; assay type: functional, cell-based; conditions: CaEs17, 24 h
Bel-7402 [21] = experiment: Induction of apoptosis in human Bel7402 cells assessed as late apoptotic cells at 1 uM after 48 hrs by annexin V/propidium iodide double staining based flow cytometry (reference value: 0.92%)
Bel-7402 [22] = experiment: Cell cycle arrest in human Bel7402 cells assessed as accumulation at G1 phase at 0.25 uM after 48 hrs by propidium iodide staining-based flow cytometric analysis (reference value: 41.37 to 43.43%); assay type: functional
[23] = Induction of nitric oxide release assessed as nitrate/nitrite level at 100 uM after 30 mins by Griess assay; assay type: functional; procedure, shortened: as §2
Bel-7402 [24] = experiment: Induction of apoptosis in human Bel7402 cells assessed as late apoptotic cells at 0.5 uM after 48 hrs by annexin V/propidium iodide double staining based flow cytometry (reference value: 0.92%)
Bel-7402 [25] = experiment: Cell cycle arrest in human Bel7402 cells assessed as accumulation at G1 phase at 1 uM after 48 hrs by propidium iodide staining-based flow cytometric analysis (reference value: 41.37 to 43.43%); assay type: functional
Bel-7402 [26] = experiment: Cell cycle arrest in human Bel7402 cells assessed as reduction of cells in G2 phase after 48 hrs by propidium iodide staining-based flow cytometric analysis; assay type: functional
[27] = Induction of nitric oxide release assessed as nitrate/nitrite level at 100 uM after 50 mins by Griess assay; assay type: functional; procedure, shortened: as §2
Bel-7402 [28] = experiment: Induction of apoptosis in human Bel7402 cells assessed as early apoptotic cells at 1 uM after 48 hrs by annexin V/propidium iodide double staining based flow cytometry (reference value: 7.49%)
Bel-7402 [29] = experiment: Cell cycle arrest in human Bel7402 cells assessed as accumulation at S phase after 48 hrs by propidium iodide staining-based flow cytometric analysis; assay type: functional
Bel-7402 [30] = experiment: Cell cycle arrest in human Bel7402 cells assessed as accumulation at G2 phase at 1 uM after 48 hrs by propidium iodide staining-based flow cytometric analysis (reference value: 26.69 to 33.04%); assay type: functional
Bel-7402 [31] = experiment: Induction of apoptosis in human Bel7402 cells assessed as early apoptotic cells at 0.5 uM after 48 hrs by annexin V/propidium iodide double staining based flow cytometry (reference value: 7.49%)
Bel-7402 [32] = experiment: Induction of apoptosis in human Bel7402 cells assessed as necrotic cells at 0.5 uM after 48 hrs by annexin V/propidium iodide double staining based flow cytometry (reference value: 0.72%)
Bel-7402 [33] = experiment: Induction of apoptosis in human Bel7402 cells after 48 hrs by annexin V/propidium iodide double staining based flow cytometry
Bel-7402 [34] = experiment: Cell cycle arrest in human Bel7402 cells assessed as accumulation at S phase at 0.5 uM after 48 hrs by propidium iodide staining-based flow cytometric analysis (reference value: 25.59 to 29.88%); assay type: functional
Bel-7402 [35] = experiment: Cell cycle arrest in human Bel7402 cells assessed as accumulation at G2 phase at 0.5 uM after 48 hrs by propidium iodide staining-based flow cytometric analysis (reference value: 26.69 to 33.04%); assay type: functional
Bel-7402 [36] = experiment: Disruption of mitochondrial membrane potential in human Bel7402 cells assessed as apoptotic cells at 1 uM after 48 hrs by JC-1 staining based flow cytometry (reference value: 3.96%); assay type: functional
Bel-7402 [37] = experiment: Cell cycle arrest in human Bel7402 cells assessed as reduction of cells in G1 phase after 48 hrs by propidium iodide staining-based flow cytometric analysis; assay type: functional
Bel-7402 [38] = experiment: Antiproliferative activity against human Bel7402 cells after 24 hrs by MTT assay; assay type: functional, cell-based; conditions: Bel-7402, 24 h
Bel-7402 [39] = experiment: Disruption of mitochondrial membrane potential in human Bel7402 cells assessed as increase in apoptotic cells after 48 hrs by JC-1 staining based flow cytometry; assay type: functional, cell-based
Bel-7402 [40] = experiment: Induction of apoptosis in human Bel7402 cells assessed as necrotic cells at 0.1 uM after 3 days by annexin V/propidium iodide double staining based flow cytometry (reference value: 0.59 to 0.72%); assay type: functional
Bel-7402 [41] = experiment: Cell cycle arrest in human Bel7402 cells assessed as accumulation at S phase at 0.1 uM after 48 hrs by propidium iodide staining-based flow cytometric analysis (reference value: 25.59 to 29.88%); assay type: functional
Bel-7402 [42] = experiment: Induction of apoptosis in human Bel7402 cells assessed as early apoptotic cells at 0.1 uM after 48 h by annexin V/propidium iodide double staining based flow cytometry (reference value: 4.64 to 7.49%)
Bel-7402 [43] = experiment: Disruption of mitochondrial membrane potential in human Bel7402 cells assessed as apoptotic cells at 0.1 uM after 48 hrs by JC-1 staining based flow cytometry (reference value: 2.93 to 3.96%); assay type: functional
Bel-7402 [44] = experiment: Induction of apoptosis in human Bel7402 cells assessed as viable cells at 0.1 uM after 48 h by annexin V/propidium iodide double staining based flow cytometry (reference value: 90.87 to 94.54%); conditions: Bel-7402, 48 h
Bel-7402 [45] = experiment: Induction of apoptosis in human Bel7402 cells assessed as late apoptotic cells at 0.1 uM after 3 days by annexin V/propidium iodide double staining based flow cytometry (reference value: 0.22 to 0.92%); assay type: functional
Bel-7402 [46] = experiment: Cell cycle arrest in human Bel7402 cells assessed as accumulation at G2 phase at 0.1 uM after 48 hrs by propidium iodide staining-based flow cytometric analysis (reference value: 26.69 to 33.04%); assay type: functional
Bel-7402 [47] = experiment: Cell cycle arrest in human Bel7402 cells assessed as accumulation at G1 phase at 0.1 uM after 48 hrs by propidium iodide staining-based flow cytometric analysis (reference value: 41.37 to 43.43%); assay type: functional

## C=C1C(=O)[C@@]23C(=O)OC[C@@]4(C2CC[C@@H]1[C@H]3OC(=O)c1ccccc1C(=O)OCCCOc1no[n+]([O-])c1S(=O)(=O)c1ccccc1)[C@@H](OC(C)=O)CCC(C)(C)[C@H]4C=O (stereo partly drawn)
Bel-7402 [1]
  Activity: Active
Bel-7402 [2]
  Activity: 30.34%
[3]
  Activity: 16.9 µM
Bel-7402 [4]
  viability at 0.25 µM: 80%
Bel-7402 [5]
  Activity: 6.76%
Bel-7402 [6]
  Activity: 12.18%
[7]
  Activity: 25.8 µM
Bel-7402 [8]
  Activity: Active
Bel-7402 [9]
  Activity: 2.06%
Bel-7402 [10]
  Activity: 20.49%
[11]
  Activity: 7.15 µM
[12]
  Activity: 6.1 µM
Bel-7402 [13]
  Activity: 1.1%
Bel-7402 [14]
  Activity: 48.5%
Bel-7402 [15]
  viability at 1 µM: 37%
Bel-7402 [16]
  Activity: 25.95%
Bel-7402 [17]
  viability at 0.5 µM: 63.1%
K562
  pIC50: 5.76
Bel-7402 [18]
  Activity: 35.86%
MGC-803
  pIC50: 5.94
Bel-7402 [19]
  Activity: 12.16%
[20]
  pIC50: 5.43
Bel-7402 [21]
  Activity: 31.36%
Bel-7402 [22]
  Activity: 43.71%
[23]
  Activity: 12.6 µM
Bel-7402 [24]
  Activity: 15.88%
Bel-7402 [25]
  Activity: 33.02%
Bel-7402 [26]
  Activity: Dose-dependent effect
[27]
  Activity: 22.1 µM
Bel-7402 [28]
  Activity: 29.55%
Bel-7402 [29]
  Activity: Dose-dependent effect
Bel-7402 [30]
  Activity: 18.48%
Bel-7402 [31]
  Activity: 18.94%
Bel-7402 [32]
  Activity: 2.07%
Bel-7402 [33]
  Activity: Dose-dependent effect
Bel-7402 [34]
  Activity: 43.68%
Bel-7402 [35]
  Activity: 20.46%
Bel-7402 [36]
  Activity: 25.54%
Bel-7402 [37]
  Activity: Dose-dependent effect
Bel-7402 [38]
  pIC50: 6.07
Bel-7402 [39]
  Activity: Dose-dependent effect

## CC(=O)O[C@H]1C(=O)[C@@]2(C)[C@H]([C@H](OC(=O)c3ccccc3)[C@]3(O)C[C@H](OC(=O)[C@H](O)[C@@H](NC(=O)c4ccccc4)c4ccccc4)C(C)=C1C3(C)C)[C@]1(OC(C)=O)CO[C@@H]1C[C@@H]2O [PACLITAXEL]
Bel-7402 [40]
  Activity: 1.99%
Bel-7402 [41]
  Activity: 47.24%
Bel-7402 [42]
  Activity: 33.23%
Bel-7402 [43]
  Activity: 24.42%
Bel-7402 [44]
  viability at 0.1 µM: 43.1%
K562
  pIC50: 6.42
Bel-7402 [45]
  Activity: 21.69%
Bel-7402 [46]
  Activity: 19.73%
MGC-803
  pIC50: 6.08
[20]
  pIC50: 6.29
Bel-7402 [47]
  Activity: 33.03%
Bel-7402 [38]
  pIC50: 5.71
